Where two headings read alike, the source gives them in different places. One block for each compound: values may come before it.
Experiments:
[1] = test system: M1; details: cited from earlier work; for IC50: read-out: M1 IC50, MLSCN screen hit
[2] = target: hM3 (Homo sapiens, UniProt P20309); test: calcium mobilization assay, hM3 CHO-K1 cells; assay type: cell-based
[3] = target: T1, hM2 (Homo sapiens, UniProt P08172); test: calcium mobilization assay, hM2 CHO cells with Gqi5 chimeric G protein; assay type: cell-based; details: compound at 10 μM
T1 sequence (P08172 1-466): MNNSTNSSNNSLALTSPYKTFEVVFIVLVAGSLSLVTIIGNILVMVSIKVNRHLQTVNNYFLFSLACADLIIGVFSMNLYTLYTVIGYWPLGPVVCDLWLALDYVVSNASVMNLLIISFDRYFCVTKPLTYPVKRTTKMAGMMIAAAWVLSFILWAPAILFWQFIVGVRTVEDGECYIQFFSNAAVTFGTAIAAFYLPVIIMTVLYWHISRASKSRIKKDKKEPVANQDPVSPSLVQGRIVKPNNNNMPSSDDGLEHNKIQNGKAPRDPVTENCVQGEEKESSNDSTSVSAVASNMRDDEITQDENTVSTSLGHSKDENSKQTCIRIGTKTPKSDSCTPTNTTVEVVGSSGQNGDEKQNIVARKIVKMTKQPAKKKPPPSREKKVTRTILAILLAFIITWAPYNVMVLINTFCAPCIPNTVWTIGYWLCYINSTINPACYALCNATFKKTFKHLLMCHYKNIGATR
How it was run: (§1)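 CHO-K1 cells stably expressing human receptor (M2 line also stably transfected with Gqi5 chimeric G protein so it signals through calcium; M5 line without chimera) were plated overnight. Cells were loaded with 2 μM Fluo-4 AM in HBSS/20 mM HEPES/2.5 mM probenecid, pH 7.4, for 45 min at 37°C, then dye was replaced with buffer. Cells were pre-incubated with 10 μM test compound, then given sub-maximal acetylcholine or carbachol. Signal was normalized to baseline and expressed as % of maximal acetylcholine response.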

[4] = target: T2, hM5 (Homo sapiens, UniProt P08912); test: calcium mobilization assay, hM5 CHO-K1 cells; assay type: cell-based; details: compound at 10 μM
T2 sequence (P08912 1-532): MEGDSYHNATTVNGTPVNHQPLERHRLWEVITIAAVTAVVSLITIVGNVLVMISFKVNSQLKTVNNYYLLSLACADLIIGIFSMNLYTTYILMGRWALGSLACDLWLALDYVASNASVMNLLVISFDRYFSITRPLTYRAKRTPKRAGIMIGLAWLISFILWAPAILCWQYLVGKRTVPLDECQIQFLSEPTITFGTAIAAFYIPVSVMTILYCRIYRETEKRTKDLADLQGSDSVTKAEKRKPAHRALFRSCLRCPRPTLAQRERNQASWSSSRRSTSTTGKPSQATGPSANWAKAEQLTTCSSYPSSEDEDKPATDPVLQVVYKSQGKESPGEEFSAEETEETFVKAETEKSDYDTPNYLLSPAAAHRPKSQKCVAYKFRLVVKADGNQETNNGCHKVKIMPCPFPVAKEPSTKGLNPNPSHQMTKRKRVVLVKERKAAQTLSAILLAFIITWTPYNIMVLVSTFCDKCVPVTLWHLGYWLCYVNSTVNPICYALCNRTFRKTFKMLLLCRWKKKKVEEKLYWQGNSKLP
How it was run: as §1

Sequence of hM3 (P20309 whole entry): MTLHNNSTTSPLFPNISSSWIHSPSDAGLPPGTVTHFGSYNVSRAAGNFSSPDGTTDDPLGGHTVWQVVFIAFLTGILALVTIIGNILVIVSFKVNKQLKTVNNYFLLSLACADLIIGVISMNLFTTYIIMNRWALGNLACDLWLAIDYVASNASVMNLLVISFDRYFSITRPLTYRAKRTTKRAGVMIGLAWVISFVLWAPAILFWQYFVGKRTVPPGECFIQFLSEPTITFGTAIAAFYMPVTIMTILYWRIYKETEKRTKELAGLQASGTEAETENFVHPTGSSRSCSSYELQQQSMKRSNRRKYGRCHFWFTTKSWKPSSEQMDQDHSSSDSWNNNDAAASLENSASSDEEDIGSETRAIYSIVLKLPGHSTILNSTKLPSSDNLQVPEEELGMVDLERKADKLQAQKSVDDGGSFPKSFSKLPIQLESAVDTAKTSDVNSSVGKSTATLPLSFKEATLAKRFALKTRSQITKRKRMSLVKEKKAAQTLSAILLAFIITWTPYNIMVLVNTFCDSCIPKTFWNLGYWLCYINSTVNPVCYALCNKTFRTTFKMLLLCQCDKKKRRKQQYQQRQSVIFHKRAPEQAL

Structure (SMILES): CCN1CCN(c2ccc(NC(=O)CCC3CCCC3)cc2Cl)CC1 [Compound 5]
- selectivity versus M4 ([1]; M1 over M4): > 340 fold
- IC50 [1]: 0.441 µM

Structure (SMILES): CCN1CCN(c2ccc(NC(=O)c3ccccc3)cc2Cl)CC1 [Compound 6]
- selectivity versus M2-M5 ([1]; M1 over M2-M5): > 30 fold
- IC50 ([1]; original sample): 5 µM

- IC50 [2]: 8.2 µM
Structure (SMILES): CCN1CCN(c2ccc(NC(=O)c3ccccc3Cl)cc2Cl)CC1 [Compound 8a]

- effect on an ACh EC80 on M2 [3]: little effect
- effect on an ACh EC80 on M3 ([2]; compound at 10 μM): little effect
- effect on an ACh EC80 on M5 [4]: little effect
Structure (SMILES): CCN1CCN(c2ccc(NC(=O)c3cc(C(F)(F)F)cc(C(F)(F)F)c3)cc2Cl)CC1 [Compound 8i]
